Laboratory results from ChEMBL document CHEMBL3526048, “In vitro metabolism of rivoglitazone, a novel peroxisome proliferator-activated receptor γ agonist, in rat, monkey, and human liver microsomes and freshly isolated hepatocytes” (Drug Metab Dispos, 2011).

Tests used:
[1] = Drug metabolism in rat hepatocytes assessed as formation of 2-hydroxy-3-(4-((6-methoxy-1-methyl-1H-benzo[d]imidazol-2-yl)methoxy)phenyl)propanamide at 30 uM after 3 hrs by radio-HPLC/LC-MS/MS analysis in presence of NADPH-generating system and NADPH-generating system/SAM; type: ADME, cell-based, Hepatocyte
[2] = Drug metabolism in rat hepatocytes assessed as formation of (2S,3S,4S,5R,6R)-3,4,5-trihydroxy-6-(5-(4-((6-methoxy-1-methyl-1H-benzo[d]imidazol-2-yl)methoxy)benzyl)-2,4-dioxothiazolidin-3-yl)tetrahydro-2H-pyran-2-carboxylic acid at 30 uM after 3 hrs by radio-HPLC/LC-MS/MS analysis in presence of UDPGA and UDPGA/SAM; type: ADME, cell-based, Hepatocyte
[3] = biological target: T1, UDP-glucuronosyltransferase 1A6 (Homo sapiens, UniProt P19224); experiment: Activity of human UGT1A6 expressed in microsomes isolated from baculovirus infected insect cell assessed as enzyme-mediated 2-mercapto-3-(4-((6-methoxy-1-methyl-1H-benzo[d]imidazol-2-yl)methoxy)phenyl)propanoic acid formation at 20 uM after 4 hrs by radio-HPLC/LC-MS/MS analysis in presence of UDPGA; type: ADME
T1 sequence (P19224 whole entry): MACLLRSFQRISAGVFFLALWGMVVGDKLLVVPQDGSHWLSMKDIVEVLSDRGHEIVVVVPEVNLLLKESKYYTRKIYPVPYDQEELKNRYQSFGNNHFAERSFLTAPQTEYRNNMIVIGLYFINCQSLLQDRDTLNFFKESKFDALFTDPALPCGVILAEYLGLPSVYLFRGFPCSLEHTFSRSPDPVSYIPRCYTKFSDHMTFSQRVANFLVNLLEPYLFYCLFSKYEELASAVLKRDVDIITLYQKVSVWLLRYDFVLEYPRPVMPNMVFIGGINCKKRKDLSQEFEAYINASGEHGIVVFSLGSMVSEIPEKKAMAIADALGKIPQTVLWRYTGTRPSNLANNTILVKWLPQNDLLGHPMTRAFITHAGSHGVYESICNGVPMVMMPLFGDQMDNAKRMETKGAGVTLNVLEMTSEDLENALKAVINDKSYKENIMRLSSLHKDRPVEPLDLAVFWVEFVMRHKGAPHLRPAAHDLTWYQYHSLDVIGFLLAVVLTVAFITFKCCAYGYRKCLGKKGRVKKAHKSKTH

Cytochrome P450 2C9 = Cytochrome P450 2C9 (Homo sapiens, UniProt P11712); experiment: Activity of human CYP2C9 expressed in microsomes isolated from baculovirus infected insect cell assessed as enzyme-mediated 3-(4-((6-methoxy-1-methyl-1H-benzo[d]imidazol-2-yl)methoxy)phenyl)-2-(methylthio)propanamide formation at 20 uM after 2 hrs by radio-HPLC/LC-MS/MS analysis in presence of NADPH-generating system/SAM; type: ADME
Cytochrome P450 1A2 [4] = biological target: T2, Cytochrome P450 1A2 (Homo sapiens, UniProt P05177); experiment: Activity of human CYP1A2 expressed in microsomes isolated from baculovirus infected insect cell assessed as enzyme-mediated 5-(4-((6-hydroxy-1-methyl-1H-benzo[d]imidazol-2-yl)methoxy)benzyl)thiazolidine-2,4-dione formation at 20 uM after 2 hrs by radio-HPLC/LC-MS/MS analysis in presence of NADPH-generating system and NADPH-generating system/SAM; type: ADME
T2 sequence (P05177 whole entry): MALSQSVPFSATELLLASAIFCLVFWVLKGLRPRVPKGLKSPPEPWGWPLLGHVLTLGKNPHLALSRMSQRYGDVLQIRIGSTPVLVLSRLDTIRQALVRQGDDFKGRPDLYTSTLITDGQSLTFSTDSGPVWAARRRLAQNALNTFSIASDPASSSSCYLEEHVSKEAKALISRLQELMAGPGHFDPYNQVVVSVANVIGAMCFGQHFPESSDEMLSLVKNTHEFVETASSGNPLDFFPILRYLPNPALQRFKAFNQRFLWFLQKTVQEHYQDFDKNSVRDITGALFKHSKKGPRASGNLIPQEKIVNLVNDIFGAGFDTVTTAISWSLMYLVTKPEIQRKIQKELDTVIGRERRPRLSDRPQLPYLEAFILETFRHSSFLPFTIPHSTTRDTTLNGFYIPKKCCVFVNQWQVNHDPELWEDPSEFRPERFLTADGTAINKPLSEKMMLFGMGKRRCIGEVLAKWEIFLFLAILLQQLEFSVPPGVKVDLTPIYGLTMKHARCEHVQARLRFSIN
Procedure, shortened: (§1)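 Baculovirus/insect-cell microsomes expressing single human CYPs, 1 mg/ml protein, with 50 mM potassium phosphate (pH 7.4) or 100 mM Tris-HCl (pH 7.5). NADPH-generating system: 2 mM NADP⁺, 20 mM glucose 6-phosphate, 2 units/ml G6PDH, 10 mM MgCl₂. [¹⁴C]rivoglitazone at 20 μM, 2 h at 37°C with shaking. Control used insect-cell control supersomes. Stopped with acetonitrile; supernatant concentrated under nitrogen; metabolites analysed by radio-HPLC, LC-MS and LC-MS/MS.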

Liver microsome = experiment: Drug metabolism in Sprague-Dawley rat liver microsomes assessed as formation of 2-hydroxy-3-(4-((6-methoxy-1-methyl-1H-benzo[d]imidazol-2-yl)methoxy)phenyl)propanamide at 20 uM after 2 hrs by radio-HPLC/LC-MS/MS analysis in presence of NADPH-generating system and NADPH-generating system/SAM; type: ADME
Cytochrome P450 1A2 [5] = biological target: T2, Cytochrome P450 1A2; experiment: Activity of human CYP1A2 expressed in microsomes isolated from baculovirus infected insect cell assessed as enzyme-mediated 2-((4-((2,4-dioxothiazolidin-5-yl)methyl)phenoxy)methyl)-1-methyl-1H-benzo[d]imidazol-6-yl hydrogen sulfate formation at 20 uM after 2 hrs by radio-HPLC/LC-MS/MS analysis; type: ADME; procedure, shortened: as §1
Cytochrome P450 2D6 = Cytochrome P450 2D6 (Homo sapiens, UniProt P10635); experiment: Activity of human CYP2D6 expressed in microsomes isolated from baculovirus infected insect cell assessed as enzyme-mediated 2-mercapto-3-(4-((6-methoxy-1-methyl-1H-benzo[d]imidazol-2-yl)methoxy)phenyl)propanoic acid formation at 20 uM after 2 hrs by radio-HPLC/LC-MS/MS analysis in presence of NADPH-generating system; type: ADME
Procedure, shortened: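 Baculovirus-insect-cell microsomes expressing the human CYP (1 mg/ml protein) were incubated with [14C]rivoglitazone (20 μM) in 50 mM potassium phosphate (pH 7.4) or 100 mM Tris-HCl (pH 7.5) with an NADPH-generating system (2 mM NADP+, 20 mM glucose 6-phosphate, 2 units/ml G6PDH, 10 mM MgCl2) for 2 h at 37°C. Insect-cell control supersomes served as the control. Reactions were stopped with acetonitrile, and the concentrated supernatants were analysed by radio-HPLC, LC-MS and LC-MS/MS.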

[6] = Drug metabolism in rat hepatocytes assessed as formation of 5-(4-((6-methoxy-1H-benzo[d]imidazol-2-yl)methoxy)benzyl)thiazolidine-2,4-dione at 30 uM after 3 hrs by radio-HPLC/LC-MS/MS analysis in presence of NADPH-generating system and NADPH-generating system/SAM; type: ADME, cell-based, Hepatocyte

Sequence of Cytochrome P450 2C9 (P11712 whole entry): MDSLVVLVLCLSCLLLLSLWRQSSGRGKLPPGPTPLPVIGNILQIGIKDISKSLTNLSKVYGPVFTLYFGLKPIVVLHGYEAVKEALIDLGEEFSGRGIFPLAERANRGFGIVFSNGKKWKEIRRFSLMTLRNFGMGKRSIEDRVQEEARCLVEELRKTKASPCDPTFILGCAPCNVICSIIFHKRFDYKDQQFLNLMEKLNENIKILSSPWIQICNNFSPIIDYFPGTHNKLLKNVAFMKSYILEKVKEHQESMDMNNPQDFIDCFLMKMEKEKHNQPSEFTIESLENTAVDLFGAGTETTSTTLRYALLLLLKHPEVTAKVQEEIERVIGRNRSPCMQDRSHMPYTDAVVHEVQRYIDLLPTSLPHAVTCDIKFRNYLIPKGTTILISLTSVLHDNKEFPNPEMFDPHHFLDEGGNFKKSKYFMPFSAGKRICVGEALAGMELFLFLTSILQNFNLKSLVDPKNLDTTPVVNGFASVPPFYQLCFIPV
Sequence of Cytochrome P450 2D6 (P10635 whole entry): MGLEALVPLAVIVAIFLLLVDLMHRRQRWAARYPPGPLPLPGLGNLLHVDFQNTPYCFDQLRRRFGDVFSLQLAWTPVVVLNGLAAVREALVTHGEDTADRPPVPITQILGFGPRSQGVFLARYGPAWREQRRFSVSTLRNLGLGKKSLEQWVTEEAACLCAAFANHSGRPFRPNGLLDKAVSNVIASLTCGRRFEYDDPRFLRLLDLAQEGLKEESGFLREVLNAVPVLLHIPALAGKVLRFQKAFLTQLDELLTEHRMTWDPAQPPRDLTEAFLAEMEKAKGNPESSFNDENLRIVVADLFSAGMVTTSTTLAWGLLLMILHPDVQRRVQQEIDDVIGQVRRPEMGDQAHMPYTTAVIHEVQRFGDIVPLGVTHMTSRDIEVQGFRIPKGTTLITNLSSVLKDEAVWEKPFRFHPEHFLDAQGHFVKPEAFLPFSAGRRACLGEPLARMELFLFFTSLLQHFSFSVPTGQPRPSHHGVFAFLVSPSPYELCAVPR

Drug metabolism [1]: metabolite_not_detected | Drug metabolism [2]: metabolite_detected | Drug metabolism [3]: metabolite_not_detected | Drug metabolism (Cytochrome P450 2C9): metabolite_not_detected | Drug metabolism (Cytochrome P450 1A2 [4]): metabolite_detected | Drug metabolism (Liver microsome): metabolite_detected | Drug metabolism (Cytochrome P450 1A2 [5]): metabolite_not_detected | Drug metabolism (Cytochrome P450 2D6): metabolite_detected | Drug metabolism [6]: metabolite_detected
SMILES: COc1ccc2nc(COc3ccc(C[14CH]4SC(=O)NC4=O)cc3)n(C)c2c1.Cl (racemic)
